According to ChEMBL document CHEMBL1144402, “Effect of a 6-cyano substituent in 14-oxygenated N-methylmorphinans on opioid receptor binding and antinociceptive potency” (J Med Chem, 2005):

Columns and labels:
[1] = biological target: Kappa-type opioid receptor (Rattus norvegicus, UniProt P34975); test: Displacement of[3H]U69,593 from kappa opioid receptor of rat brain membranes
Summary of the method: (§1)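 Competitive binding on rat brain membrane preparations with the tritiated radioligand named for each receptor (μ, [3H]DAMGO; δ, [3H][Ile5,6]deltorphin II; κ, [3H]U69,593). Affinity is reported as inhibition constant (Ki).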

Mu-type opioid receptor = Mu-type opioid receptor (Rattus norvegicus, UniProt P33535); test: Displacement of [3H][DAMGO] from mu opioid receptor of rat brain membranes; assay type: cell membranes, Membrane; summary of the method: as §1
Sequence of Mu-type opioid receptor (P33535 whole entry): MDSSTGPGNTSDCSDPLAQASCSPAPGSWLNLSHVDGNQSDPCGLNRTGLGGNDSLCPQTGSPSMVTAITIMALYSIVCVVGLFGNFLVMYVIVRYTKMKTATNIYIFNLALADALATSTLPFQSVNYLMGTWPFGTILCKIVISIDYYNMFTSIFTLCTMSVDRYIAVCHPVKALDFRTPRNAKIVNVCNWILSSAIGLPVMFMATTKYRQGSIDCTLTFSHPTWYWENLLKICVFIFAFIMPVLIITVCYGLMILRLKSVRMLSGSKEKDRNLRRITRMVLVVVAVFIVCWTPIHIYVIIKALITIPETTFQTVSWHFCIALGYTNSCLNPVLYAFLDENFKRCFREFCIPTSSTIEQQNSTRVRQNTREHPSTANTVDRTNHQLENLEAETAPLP

Mus musculus [2] = test: In vivo analgesic effect of the compound (sc) assessed as antinociceptive potency by hot plate test in mice; assay type: functional
Summary of the method: (§2)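 Male ICR mice of 20–30 g, each animal tested only once. Drug given subcutaneously at a minimum of three doses, 6–10 mice per dose. Hot-plate, tail-flick and p-phenylquinone writhing tests were run as modified procedures. Potency is given as the 50% effective dose with 95% confidence limits.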

[3] = biological target: Delta-type opioid receptor (Rattus norvegicus, UniProt P33533); test: Displacement of [3H]Ile5,6]-deltorphin II from delta opioid receptor of rat brain membranes; assay type: cell membranes, Membrane; summary of the method: as §1
Sequence of Delta-type opioid receptor (P33533 whole entry): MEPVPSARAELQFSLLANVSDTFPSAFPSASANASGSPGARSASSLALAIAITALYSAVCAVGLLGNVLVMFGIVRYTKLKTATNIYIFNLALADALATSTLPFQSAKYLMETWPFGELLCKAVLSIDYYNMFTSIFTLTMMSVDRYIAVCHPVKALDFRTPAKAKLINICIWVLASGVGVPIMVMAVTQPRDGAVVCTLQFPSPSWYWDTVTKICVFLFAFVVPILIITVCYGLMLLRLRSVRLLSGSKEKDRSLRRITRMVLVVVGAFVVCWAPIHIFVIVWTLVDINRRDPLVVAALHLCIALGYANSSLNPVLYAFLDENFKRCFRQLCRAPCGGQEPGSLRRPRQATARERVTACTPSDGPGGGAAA

Mus musculus [4] = test: In vivo analgesic effect of the compound (sc) assessed as antinociceptive potency by p-phenylquinone writhing test in mice; assay type: functional; summary of the method: as §2
Mus musculus [5] = test: In vivo analgesic effect of the compound (sc) assessed as antinociceptive potency by tail flick test in mice; assay type: functional; summary of the method: as §2
Mus musculus [6] = test: In vivo analgesic effect (sc) assessed as antinociceptive potency by tail flick test in mice; assay type: functional; summary of the method: as §2
Mus musculus [7] = test: In vivo analgesic effect (sc) assessed as antinociceptive potency by p-phenylquinone writhing test in mice; assay type: functional; summary of the method: as §2
Mus musculus [8] = test: In vivo analgesic effect (sc) assessed as antinociceptive potency by hot plate test in mice; assay type: functional; summary of the method: as §2

Sequence of Kappa-type opioid receptor (P34975 whole entry): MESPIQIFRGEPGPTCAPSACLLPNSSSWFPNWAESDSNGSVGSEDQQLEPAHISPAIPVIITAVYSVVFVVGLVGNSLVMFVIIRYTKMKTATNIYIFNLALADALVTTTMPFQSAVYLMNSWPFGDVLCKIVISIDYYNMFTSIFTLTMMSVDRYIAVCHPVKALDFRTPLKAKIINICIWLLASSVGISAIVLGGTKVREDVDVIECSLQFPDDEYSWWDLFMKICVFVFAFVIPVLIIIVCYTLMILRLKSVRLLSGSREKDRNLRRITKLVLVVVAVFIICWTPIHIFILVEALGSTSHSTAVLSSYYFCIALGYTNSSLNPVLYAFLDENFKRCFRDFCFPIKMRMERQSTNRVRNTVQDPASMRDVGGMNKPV

## COc1ccc2c(c1O)[C@]13CCN(C)[C@H](C2)[C@]1(OC)CCC(=O)C3
[1]
  Ki: 592 nM
Mu-type opioid receptor
  Ki: 4.65 nM
Mus musculus [2]
  ED50: 0.29 mg/kg
[3]
  Ki: 180 nM

## COc1ccc2c(c1OC)[C@]13CCN(C)[C@H](C2)[C@]1(O)CCC(=O)C3
[1]
  Ki: 693 nM
Mu-type opioid receptor
  Ki: 3.88 nM
Mus musculus [2]
  ED50: 0.14 mg/kg
[3]
  Ki: 91.6 nM

## COc1ccc2c(c1O)[C@@]13C=C(C#N)CC[C@@]1(OC)[C@@H](C2)N(C)CC3
[1]
  Ki: 378 nM
Mu-type opioid receptor
  Ki: 5.38 nM
Mus musculus [4]
  ED50: 0.11 mg/kg
Mus musculus [2]
  ED50: 0.25 mg/kg
Mus musculus [5]
  ED50: 0.21 mg/kg
[3]
  Ki: 197 nM

## COc1ccc2c(c1O)[C@]13CCN(C)[C@H](C2)[C@]1(O)CCC(=O)C3
[1]
  Ki: 763 nM
Mu-type opioid receptor
  Ki: 32.6 nM
Mus musculus [2]
  ED50: 2.6 mg/kg
[3]
  Ki: 881 nM

## COc1ccc2c(c1O)[C@@]13C=C(C#N)CC[C@@]1(O)[C@@H](C2)N(C)CC3
[1]
  Ki: 1650 nM
Mus musculus [4]
  ED50: 0.18 mg/kg
Mus musculus [2]
  ED50: 0.5 mg/kg
Mus musculus [5]
  ED50: 1.88 mg/kg
[3]
  Ki: 498 nM

## COc1ccc2c(c1OC)[C@@]13C=C(C#N)CC[C@@]1(O)[C@@H](C2)N(C)CC3
[1]
  Ki: 364 nM
Mu-type opioid receptor
  Ki: 2.44 nM
Mus musculus [4]
  ED50: 0.026 mg/kg
Mus musculus [2]
  ED50: 0.15 mg/kg
Mus musculus [5]
  ED50: 0.018 mg/kg
[3]
  Ki: 107 nM

## COc1ccc2c3c1O[C@H]1C(=O)CC[C@@]4(O)[C@@H](C2)N(C)CC[C@]314 [OXYCODONE]
Mus musculus [6]
  ED50: 0.94 mg/kg
Mus musculus [7]
  ED50: 0.38 mg/kg
Mus musculus [8]
  ED50: 1.37 mg/kg
